# Shown are actives, neighbours in structure and some others; about 1.3% of the full set was active somewhere.
# DDE Tn6 FP inh: inhibitors of Tn6 peptide binding to human fibrin DD(E) | P02675 | Fibrin DD(E) TRITC-Tn6 fluorescence polarization displacement | 0.21% of 370,000 active | inhibition, % at 8.3 µM | AID 720509;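 active means inhibition above a per-campaign cutoff: mean of compounds within control limits plus 3 SD, cut at about 15% in these data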
# TCR CD3 inh: blocks the human TCR-CD3 interaction; TAMRA-labeled TCR probe fluorescence, biochemical; 0.37% of 360,000 active; inhibition, % at 9.4 µM; in the data active means inhibition above about 19%;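 further: recombinant mutant TCR 2C K166C tagged with TAMRA read by polarization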
# DDE Tn7 FP inh: disrupts Tn7 cyclic peptide binding to fibrin D-Dimer-E complex. inhibition, % at 8.3 µM. FP displacement of FITC-Tn7 peptide from fibrin DD(E); 0% = median of compound wells per plate. P02675. AID 720508. 0.13% of 370,000 active;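 active means inhibition above the mean of compounds falling within the control limits plus 3 SD of them, cut at about 14% in these data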
#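 system = human fibrin DD(E) protein | quantity = DD(E) 2 µM final | medium = Tris/NaCl/CaCl2 buffer, pH 7.8 | also added = labelled Tn7 tracer, 0.1 µM | compound dosing = single point at 8.3 µM | timing = compound with protein 10 min, then 3 h after probe, room temperature | signal = FP measurement | benchmarks = Aha-Tn7 high control | repeats = one replicate per compound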
# mABHD4 FP: inhibitors of mouse ABHD4. AID 720543. Q8VD66. purified mABHD4, FP-Rh probe fluorescence polarization. inhibition, % at 8.92 µM. 0.54% of 370,000 active;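 active means inhibition exceeding the mean over every tested compound plus 3 SD, cut at about 30% in these data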
# Target sequence (Q8VD66 whole entry, looked up): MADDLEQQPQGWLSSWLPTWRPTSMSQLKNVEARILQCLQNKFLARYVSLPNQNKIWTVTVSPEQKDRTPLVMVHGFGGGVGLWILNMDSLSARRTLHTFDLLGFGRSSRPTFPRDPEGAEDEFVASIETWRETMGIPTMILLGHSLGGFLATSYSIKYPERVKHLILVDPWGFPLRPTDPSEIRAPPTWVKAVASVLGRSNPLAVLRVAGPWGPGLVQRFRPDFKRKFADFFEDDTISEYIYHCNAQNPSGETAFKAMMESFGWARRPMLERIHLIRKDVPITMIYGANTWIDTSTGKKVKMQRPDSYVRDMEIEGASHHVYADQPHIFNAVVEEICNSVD
#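 Assay system: mABHD4 protein; medium: HEPES pH 7.0, NaCl, Pluronic buffer; dosing: 8.92 µM, single dose; schedule: 45 min + 60 min at 25 °C; signal: FP readout, ex 525 nm / em 598 nm; read-out: normalized percent inhibition of probe labeling; repeats: single replicate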
# HTRA1 inh: inhibitors of human serine peptidase HTRA1; Q92743; inhibition, % at 5.96 µM; 0.5% of 340,000 active; recombinant HTRA1, FP-rhodamine activity-based probe, fluorescence polarization; in the data active means inhibition above about 36%
# DDE Tn6 FP ctr: counter-screen hit for Tn6 peptide-fibrin DD(E) binding disruption | shares compounds with DDE Tn6 FP inh | TRITC-Tn6 fluorescence polarization displacement; 0% = median of compound wells, not DMSO | inhibition, % at 8.3 µM | 2% of 680 active;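 active means inhibition above the mean of test compounds lying between the control limits plus 3 SD of those, cut at about 14% in these data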
# Tn6 DDE conf: confirmation of inhibitors of Tn6 binding to human fibrin DD(E) | shares compounds with DDE Tn6 FP inh | FP displacement of TRITC-Tn6 peptide from DD(E); 0% = per-plate median of test wells | 10% of 680 active | inhibition, % at 8.3 µM | AID 720631;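 active means inhibition above the mean of compounds lying within the control limits plus 3 SD, cut at about 16% in these data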
# Hits are given with their value; – = inactive; · = no result given.
SMILES,DDE Tn6 FP inh,TCR CD3 inh,DDE Tn7 FP inh,mABHD4 FP,HTRA1 inh,DDE Tn6 FP ctr,Tn6 DDE conf
Cc1cccc(-c2cc(N3CCCN(C)CC3)n3nccc3n2)c1,16,–,–,–,·,–,–
CCCCNC(=O)C1CCN(S(=O)(=O)c2ccc3c(c2)CC(C)N3C(=O)C2CC2)CC1 (stereo unspecified),103,–,–,–,–,–,–
Fc1ccccc1-c1nnc2c3ccccc3nc(N3CCOCC3)n12,15,–,–,–,–,–,–
COc1ccccc1N=Nc1nc(-c2ccccc2)c(-c2ccccc2)[nH]1,21,–,–,–,–,–,–
CCN1CC=C2C(C1)C(c1ccc(Cl)s1)C(C#N)=C(N)C2(C#N)C#N (stereo unspecified),16,–,–,–,–,–,–
O=c1c2cc(N3CCOCC3)ccc2[nH]c(=S)n1CCCN1CCCCC1,–,–,–,–,–,·,·
CCc1cccc(NC(=O)Cn2cc3c(n2)CCCC3)c1,–,–,–,–,–,·,·
CCCCCCCCCCCNC(=O)c1ccoc1C,17,–,–,–,–,–,–
Cc1ccc(C(=O)NNC(=O)C2CCN(S(=O)(=O)c3ccc(Cl)cc3)CC2)cc1,–,–,–,–,–,·,·
Cc1ccc(S(=O)(=O)N2CCN(Cc3cc4c(cc3Br)OCCO4)CC2)cc1,–,–,–,–,–,·,·
CC(C)(C)c1ccc(NC(=O)CCNC(=O)c2ccco2)cc1,15,–,–,–,–,–,–
C=CCn1c(-c2ccc(F)cc2)n[nH]c1=S,16,–,–,–,–,–,–
CCN(CC)c1ccc(/C=N/n2nnnc2N)c(O)c1,18,–,–,–,–,–,–
COP(=O)(O)CCOCCC(CC(C)C)NC(=O)OCc1ccccc1 (stereo unspecified),–,·,–,–,·,·,·
COCCn1c(C)cc(C2=NNC(=Nc3ccccc3)SC2)c1C,17,–,–,–,–,–,–
COc1ccc(C(=O)NCc2nnc(SCC(=O)Nc3cc(OC)ccc3OC)o2)cc1,15,–,–,–,–,–,–
CCCCc1cc(=O)oc2c(CN3CCN(C)CC3)c(O)ccc12,–,–,–,–,–,·,·
Cc1c(O)ccc2c(CN3CCN(Cc4ccccc4)CC3)cc(=O)oc12,–,–,–,–,–,·,·
O=C(NNC(=O)c1ccccc1O)c1ccc(NS(=O)(=O)c2ccc(F)c(F)c2)cc1,–,–,–,–,–,·,·
COc1cccc(NC(=S)NC(=O)Cc2ccc(Cl)cc2)c1,–,–,–,–,–,·,·
NNC(=O)c1cc2sccc2s1,–,–,–,–,–,·,·
O=C(COC(=O)c1ccc(Sc2ncn[nH]2)c([N+](=O)[O-])c1)Nc1cccc(Cl)c1F,16,·,–,–,·,–,–
C=CCNC(=S)NNC(=O)c1cccn(Cc2ccc(Cl)c(Cl)c2)c1=O,–,–,–,–,–,·,·
CO/N=C(\CCC(=O)O)c1cccs1,16,–,–,–,–,–,–
c1ccc2c(c1)Nc1cc3ccccc3cc1S2,–,–,–,–,–,·,·
SMILES,DDE Tn6 FP inh,TCR CD3 inh,DDE Tn7 FP inh,mABHD4 FP,HTRA1 inh,DDE Tn6 FP ctr,Tn6 DDE conf
Oc1ccc(N2CCN(C(=S)NCCc3ccccc3)CC2)cc1,16,–,–,–,–,–,–
N=c1c(C(=O)NC2CCCC2)cc2c(=O)n3ccccc3nc2n1CCN1CCOCC1,16,–,–,–,–,–,–
COc1ccc(CNc2ncnc3cc(Cl)ccc23)cc1OC,16,–,–,–,–,–,–
O=C(NNc1ncc(C(F)(F)F)cc1Cl)c1ccc(Cl)c(Cl)c1,–,–,–,–,–,·,·
CCn1c(=O)c(=O)[nH]c2cc(C(=O)NC3CCCc4ccccc43)ccc21 (stereo unspecified),18,–,–,–,–,–,–
CCCCCc1ccc(OCCCC[n+]2ccccc2)c(CCCCC)c1,·,·,·,·,–,·,·
COc1ccc(C(=O)N(C)Cc2ccc(C)o2)cc1OC1CCN(C(C)=O)CC1,16,–,–,–,–,–,–
Cc1nn(-c2ccc(F)cc2)c2c1cc(C#N)c1nc3ccccc3n12,16,–,–,–,–,–,–
Cc1cccc(NC(=O)COC(=O)c2ccc3c(c2)OCO3)c1C,–,–,–,–,–,·,·
CCC[C@H]1[C@@H](NC(=O)C2CCOC2)CC[C@@]23CCCN2C(=O)CCC[C@@H]13 (stereo partly specified),–,·,–,–,·,·,·
CCOC(=O)c1ccc(-c2ccc(/C=C(\C#N)C(=O)NCC3CCCO3)o2)cc1 (stereo unspecified),18,–,–,–,–,–,–
COc1ccc(-c2sc3ccccc3c2-c2ccc(OCCN(C)C)cc2)cc1,–,–,–,–,–,·,·
CC(=O)C1=C(C)Nc2ncnn2C1c1ccccc1OCc1ccccc1 (stereo unspecified),18,–,–,–,–,–,–
Cc1cccc(NC(=O)CN2C(=O)/C(=C3\SC(=S)N(CC4CCCO4)C3=O)c3ccccc32)c1 (stereo unspecified),·,·,·,·,–,·,·
COc1ccc(OC)c(C(=O)NC(CC(N)=O)c2ccc(NCCN3CCCC3)c([N+](=O)[O-])c2)c1 (stereo unspecified),16,–,–,–,–,–,–
Cc1ccccc1NS(=O)(=O)c1ccc(OCCNS(C)(=O)=O)cc1,17,–,–,–,–,–,–
COc1ccc(CN2[C@@H](CC(C)=O)c3cc(C(F)(F)F)ccc3S2(=O)=O)cc1,–,–,–,–,–,·,·
COc1ccccc1CNC(=O)COC(=O)c1ccc(C(=O)c2ccccc2)cc1,–,–,–,–,–,·,·
CCCc1[nH]nc2c1C(c1ccc(OC)c(CSC3=NCCS3)c1)C(C#N)=C(N)O2 (stereo unspecified),–,–,–,–,–,·,·
CCc1nc2c(OCc3ccc(C(=O)N(C)C)cc3)cccn2c1N(C)C(=O)c1ccc(C)cc1,–,–,–,–,·,·,·
COc1ccc(CN(C2CCCC2)S(=O)(=O)c2ccc(-n3cnnn3)cc2)cc1,–,–,–,–,–,·,·
CCn1c(C)c(C2=CCN(S(=O)(=O)c3ccc(C)cc3)CC2)c2ccccc21,25,–,–,–,–,–,–
COc1cc(NS(=O)(=O)c2ccc(NC(=S)NC(=O)/C=C/c3ccc(F)cc3)cc2)ncn1,19,–,–,–,–,–,–
CCCCc1cc(=O)oc2c(CN(C)C)c(O)ccc12,16,–,–,–,–,–,–

# Assay outcomes: PubChem, The Scripps Research Institute Molecular Screening Center
